Results: ChEMBL document CHEMBL4609999, “Novel alkoxyamide-based histone deacetylase inhibitors reverse cisplatin resistance in chemoresistant cancer cells” (Bioorg Med Chem, 2020)
Active and inactive are the calls of the source. The rule behind the calls is not given here.

Columns and labels:
Histone deacetylase 8 = molecular target: T1, Histone deacetylase 8 (Homo sapiens, UniProt Q9BY41); test: Inhibition of recombinant human HDAC8
T1 sequence (Q9BY41 whole entry): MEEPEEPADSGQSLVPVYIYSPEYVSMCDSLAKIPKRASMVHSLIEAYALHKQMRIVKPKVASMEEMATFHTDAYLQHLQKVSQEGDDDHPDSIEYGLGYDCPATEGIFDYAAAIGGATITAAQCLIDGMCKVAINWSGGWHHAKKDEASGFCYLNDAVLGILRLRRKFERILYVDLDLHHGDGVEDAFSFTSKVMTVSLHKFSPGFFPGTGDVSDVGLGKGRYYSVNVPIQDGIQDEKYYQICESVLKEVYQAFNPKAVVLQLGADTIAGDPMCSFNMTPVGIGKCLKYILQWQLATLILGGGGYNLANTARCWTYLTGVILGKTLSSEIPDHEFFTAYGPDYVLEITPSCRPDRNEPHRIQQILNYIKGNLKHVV

[1] = molecular target: T2, Protein deacetylase HDAC6 (Homo sapiens, UniProt Q9UBN7); test: Inhibition of recombinant human HDAC6
T2 sequence (Q9UBN7 whole entry): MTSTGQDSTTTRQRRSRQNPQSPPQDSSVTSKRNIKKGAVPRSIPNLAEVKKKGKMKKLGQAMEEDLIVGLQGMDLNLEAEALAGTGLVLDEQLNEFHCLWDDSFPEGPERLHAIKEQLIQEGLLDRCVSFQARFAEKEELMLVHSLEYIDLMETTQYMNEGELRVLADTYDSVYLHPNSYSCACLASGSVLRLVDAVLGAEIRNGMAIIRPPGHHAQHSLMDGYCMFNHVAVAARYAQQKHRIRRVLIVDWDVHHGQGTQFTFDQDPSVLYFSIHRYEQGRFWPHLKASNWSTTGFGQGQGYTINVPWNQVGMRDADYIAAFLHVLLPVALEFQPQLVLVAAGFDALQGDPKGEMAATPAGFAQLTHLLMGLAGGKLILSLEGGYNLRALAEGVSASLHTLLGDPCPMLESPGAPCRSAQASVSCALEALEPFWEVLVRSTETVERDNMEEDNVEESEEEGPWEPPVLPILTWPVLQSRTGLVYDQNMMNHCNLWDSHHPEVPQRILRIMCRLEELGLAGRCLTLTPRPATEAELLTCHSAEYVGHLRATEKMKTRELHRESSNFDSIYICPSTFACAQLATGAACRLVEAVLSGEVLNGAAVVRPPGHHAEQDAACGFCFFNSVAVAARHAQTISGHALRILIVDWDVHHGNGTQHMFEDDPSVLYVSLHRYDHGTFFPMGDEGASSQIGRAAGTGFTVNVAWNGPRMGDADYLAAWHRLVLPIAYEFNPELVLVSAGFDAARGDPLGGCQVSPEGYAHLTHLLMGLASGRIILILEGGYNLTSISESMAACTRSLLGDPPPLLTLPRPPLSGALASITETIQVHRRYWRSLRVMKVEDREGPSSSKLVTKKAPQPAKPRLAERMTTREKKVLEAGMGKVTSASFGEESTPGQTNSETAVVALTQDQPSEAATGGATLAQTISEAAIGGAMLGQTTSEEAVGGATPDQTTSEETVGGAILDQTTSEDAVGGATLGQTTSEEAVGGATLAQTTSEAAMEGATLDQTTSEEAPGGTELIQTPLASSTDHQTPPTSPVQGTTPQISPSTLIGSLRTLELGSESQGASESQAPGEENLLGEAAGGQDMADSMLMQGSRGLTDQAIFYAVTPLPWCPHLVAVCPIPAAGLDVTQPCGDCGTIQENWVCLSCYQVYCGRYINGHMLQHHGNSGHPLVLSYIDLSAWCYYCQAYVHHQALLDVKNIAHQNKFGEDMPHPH

Histone deacetylase 4 = Histone deacetylase 4 (Homo sapiens, UniProt P56524); test: Inhibition of recombinant human HDAC4
Histone deacetylase 4, sequence (P56524 whole entry): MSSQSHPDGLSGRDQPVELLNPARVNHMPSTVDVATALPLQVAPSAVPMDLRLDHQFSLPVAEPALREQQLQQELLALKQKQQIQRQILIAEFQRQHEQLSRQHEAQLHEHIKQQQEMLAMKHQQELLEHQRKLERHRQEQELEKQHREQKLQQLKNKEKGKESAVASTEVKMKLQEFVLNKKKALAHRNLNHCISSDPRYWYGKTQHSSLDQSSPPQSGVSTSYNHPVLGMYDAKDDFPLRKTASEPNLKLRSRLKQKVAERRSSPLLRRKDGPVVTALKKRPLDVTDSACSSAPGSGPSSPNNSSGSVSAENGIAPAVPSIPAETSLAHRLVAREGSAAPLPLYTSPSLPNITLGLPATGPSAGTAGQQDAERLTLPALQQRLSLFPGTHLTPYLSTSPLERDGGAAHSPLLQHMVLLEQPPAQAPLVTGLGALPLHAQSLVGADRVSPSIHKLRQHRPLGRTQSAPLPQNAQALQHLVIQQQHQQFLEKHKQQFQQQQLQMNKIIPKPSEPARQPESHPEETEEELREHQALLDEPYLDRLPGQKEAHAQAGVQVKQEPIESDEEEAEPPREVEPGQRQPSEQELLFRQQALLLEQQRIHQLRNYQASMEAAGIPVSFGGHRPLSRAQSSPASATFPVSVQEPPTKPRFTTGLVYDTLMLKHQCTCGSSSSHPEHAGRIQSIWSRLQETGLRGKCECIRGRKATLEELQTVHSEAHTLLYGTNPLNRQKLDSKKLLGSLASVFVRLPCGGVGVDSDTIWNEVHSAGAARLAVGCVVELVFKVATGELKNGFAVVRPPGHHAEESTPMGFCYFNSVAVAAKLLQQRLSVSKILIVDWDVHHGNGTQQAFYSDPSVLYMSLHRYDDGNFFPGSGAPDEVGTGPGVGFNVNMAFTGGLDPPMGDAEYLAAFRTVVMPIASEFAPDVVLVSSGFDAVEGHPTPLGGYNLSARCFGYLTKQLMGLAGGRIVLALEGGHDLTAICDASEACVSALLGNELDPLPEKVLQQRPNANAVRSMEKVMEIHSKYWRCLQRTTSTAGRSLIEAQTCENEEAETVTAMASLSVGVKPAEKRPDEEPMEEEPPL

Histone deacetylase 2 = Histone deacetylase 2 (Homo sapiens, UniProt Q92769); test: Inhibition of recombinant human HDAC2
Histone deacetylase 2, sequence (Q92769 whole entry): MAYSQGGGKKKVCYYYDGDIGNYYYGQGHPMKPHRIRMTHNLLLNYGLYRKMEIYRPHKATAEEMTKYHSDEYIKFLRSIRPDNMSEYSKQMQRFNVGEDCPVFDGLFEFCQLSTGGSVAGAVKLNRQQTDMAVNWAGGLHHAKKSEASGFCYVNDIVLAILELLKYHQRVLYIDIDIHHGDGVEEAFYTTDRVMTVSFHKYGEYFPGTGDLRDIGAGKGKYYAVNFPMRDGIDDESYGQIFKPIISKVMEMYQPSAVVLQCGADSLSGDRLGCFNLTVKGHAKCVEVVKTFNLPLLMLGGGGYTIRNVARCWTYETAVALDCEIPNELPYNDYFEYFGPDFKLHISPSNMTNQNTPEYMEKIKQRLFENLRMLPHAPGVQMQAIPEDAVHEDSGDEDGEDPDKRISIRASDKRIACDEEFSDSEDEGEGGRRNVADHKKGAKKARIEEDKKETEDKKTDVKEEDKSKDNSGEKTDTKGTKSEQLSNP

Histone deacetylase [2] = test: Inhibition of HDAC in human A2780 cells; format: cell-based
A2780 = test: Cytotoxicity against human A2780 cells assessed as reduction in cell viability by MTT assay; format: functional, cell-based
Histone deacetylase [3] = test: Inhibition of HDAC in human Cal27 cells; format: cell-based; settings: cal-27
CAL-27 [4] = test: Cytotoxicity against human CAL27 cells assessed as reduction in cell viability by MTT assay; format: functional, cell-based
[5] = molecular target: T3, Protein deacetylase HDAC6 (Homo sapiens) (UniProt Q9UBN7); test: Inhibition of HDAC6 in human CAL27 cells assessed as increase in acetylated alpha-tubulin at 1.5 uM incubated for 24 hrs by immunoblot analysis; format: cell-based; settings: CAL-27
T3 sequence (whole entry): T2 sequence (Q9UBN7 whole entry)
Procedure, shortened: (§1)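 Cal27 and Cal27CisR cells incubated 24 h with vehicle or with inhibitor at 1.5, 3 or 5 µM. Western blot for α-tubulin, acetyl-α-tubulin and acetyl-histone H3.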

[6] = molecular target: T4, Class 1 histone deacetylase (Homo sapiens) (UniProt Q13547+O15379+Q92769+Q9BY41); test: Inhibition of class 1 histone deacetylase in human CAL27 cells assessed as increase in H3 histone acetylation at 1.5 uM incubated for 24 hrs by immunoblot analysis; format: cell-based; settings: CAL-27; procedure, shortened: as §1
CAL-27 [7] = test: Potentiation of cisplatin-induced cytotoxicity against human CAL27 cells assessed as shift factor by measuring ratio of cisplatin IC50 to cisplatin IC50 in presence of compound at 0.2 uM incubated for 72 hrs followed by cisplatin addition and measured after 72 hrs by MTT assay; format: functional
Procedure, shortened: (§2)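 MTT shift assay. Cal27 cells received HDACi at 0.2, 0.4 or 1.4 µM; Cal27CisR cells received 0.8 or 6 µM. Cells were incubated 72 h with a cisplatin range. Shift factor = cisplatin IC50 alone / cisplatin IC50 with HDACi, significance by t-test (p<0.05). Pooled mean of ≥3 experiments, each in triplicate.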

[8] = Potentiation of cisplatin-induced cytotoxicity against human Cal27CisR cells assessed as shift factor by measuring ratio of cisplatin IC50 to cisplatin IC50 in presence of compound at 0.8 uM incubated for 72 hrs followed by cisplatin addition and measured after 72 hrs by MTT assay; format: functional; procedure, shortened: as §2
CAL-27 [9] = test: Induction of apoptosis in human CAL27 cells assessed as increase in caspase 3/7 activation at 0.4 uM incubated for 24 hrs by Hoechst 33342 staining based fluorescence assay; format: functional, cell-based
CAL-27 [10] = test: Potentiation of cisplatin-induced apoptosis in human CAL27 cells assessed as increase in caspase 3/7 activation at 0.4 uM incubated for 24 hrs followed by cisplatin addition by Hoechst 33342 staining based fluorescence assay; format: functional, cell-based
Procedure, shortened: (§3)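 Cal27 cells pretreated with HDACi at 0.4, 0.8 or 2.8 µM, then 24 h more with 3 µM cisplatin. Cal27CisR cells pretreated at 0.8 or 8 µM, then 24 h with 25 µM cisplatin. 100 µM cisplatin as positive control. Active caspase 3/7 imaged by green fluorescence, nuclei counterstained with Hoechst 33342 (blue).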

Homo sapiens [11] = species on record: Homo sapiens; test: Induction of apoptosis in human Cal27CisR cells assessed as increase in caspase 3/7 activation at 0.8 uM incubated for 24 hrs by Hoechst 33342 staining based fluorescence assay; format: functional, cell-based
Homo sapiens [12] = species on record: Homo sapiens; test: Potentiation of cisplatin-induced apoptosis in human Cal27CisR cells assessed as increase in caspase 3/7 activation at 0.8 uM incubated for 24 hrs followed by cisplatin addition by Hoechst 33342 staining based fluorescence assay; format: functional, cell-based; procedure, shortened: as §3
[13] = molecular target: T3, Protein deacetylase HDAC6 (Homo sapiens); test: Inhibition of HDAC6 in human Cal27CisR cells assessed as increase in acetylated alpha-tubulin at 1.5 uM incubated for 24 hrs by immunoblot analysis; format: cell-based; procedure, shortened: as §1
[14] = molecular target: T4, Class 1 histone deacetylase (Homo sapiens); test: Inhibition of class 1 histone deacetylase in human Cal27CisR cells assessed as increase in H3 histone acetylation at 1.5 uM incubated for 24 hrs by immunoblot analysis; format: cell-based; procedure, shortened: as §1
CAL-27 [15] = test: Potentiation of cisplatin-induced cytotoxicity against human CAL27 cells assessed as shift factor by measuring ratio of cisplatin IC50 to cisplatin IC50 in presence of compound at 0.4 uM incubated for 72 hrs followed by cisplatin addition and measured after 72 hrs by MTT assay; format: functional; procedure, shortened: as §2
CAL-27 [16] = test: Induction of apoptosis in human CAL27 cells assessed as increase in caspase 3/7 activation at 0.8 uM incubated for 24 hrs by Hoechst 33342 staining based fluorescence assay; format: functional, cell-based
CAL-27 [17] = test: Potentiation of cisplatin-induced apoptosis in human CAL27 cells assessed as increase in caspase 3/7 activation at 0.8 uM incubated for 24 hrs followed by cisplatin addition by Hoechst 33342 staining based fluorescence assay; format: functional, cell-based; procedure, shortened: as §3

Compound: COc1cc(OC)cc(C(=O)NOCCCCCC(=O)NO)c1
- Ki (Histone deacetylase 8): 5.69 µM
- Ki [1]: 0.03 µM
- Ki (Histone deacetylase 4): 49.2 µM
- Ki (Histone deacetylase 2): 0.06 µM
- IC50 (Histone deacetylase [2]): 0.83 µM
- IC50 (A2780): 0.89 µM
- IC50 (Histone deacetylase [3]): 0.45 µM
- IC50 (CAL-27 [4]): 0.72 µM
- inhibition [5]: Active
- inhibition [6]: Active
- PF (CAL-27 [7]): 3.79
- PF [8]: 12.8
- Activity (CAL-27 [9]): Active
- Activity (CAL-27 [10]): Active
- Activity (Homo sapiens [11]): Active
- Activity (Homo sapiens [12]): Active
- inhibition [13]: Active
- inhibition [14]: Active

Compound: O=C(CCCCCONC(=O)c1cc(C(F)(F)F)cc(C(F)(F)F)c1)NO
- Ki (Histone deacetylase 8): 4.9 µM
- Ki [1]: 0.56 µM
- Ki (Histone deacetylase 4): 83.7 µM
- Ki (Histone deacetylase 2): 0.55 µM
- IC50 (Histone deacetylase [2]): 11 µM
- IC50 (A2780): 30.5 µM
- IC50 (Histone deacetylase [3]): 10.56 µM
- IC50 (CAL-27 [4]): 15.8 µM

Compound: Cc1cc(C)cc(C(=O)NOCCCCCC(=O)NO)c1
- Ki (Histone deacetylase 8): 4.81 µM
- Ki [1]: 0.05 µM
- Ki (Histone deacetylase 4): > 100 µM
- Ki (Histone deacetylase 2): 0.08 µM
- IC50 (Histone deacetylase [2]): 0.17 µM
- IC50 (A2780): 0.97 µM
- IC50 (Histone deacetylase [3]): 0.55 µM
- IC50 (CAL-27 [4]): 0.76 µM
- inhibition [5]: Active
- inhibition [6]: Active
- PF (CAL-27 [15]): 3
- PF [8]: 8.36
- Activity (CAL-27 [16]): Active
- Activity (CAL-27 [17]): Active
- Activity (Homo sapiens [11]): Active
- Activity (Homo sapiens [12]): Active
- inhibition [13]: Active
- inhibition [14]: Active

Compound: O=C(CCCCCONC(=O)c1cc(Br)cc(Br)c1)NO
- Ki (Histone deacetylase 8): 4.44 µM
- Ki [1]: 0.12 µM
- Ki (Histone deacetylase 4): 31.8 µM
- Ki (Histone deacetylase 2): 0.21 µM
- IC50 (Histone deacetylase [2]): 1.65 µM
- IC50 (A2780): 10.2 µM
- IC50 (Histone deacetylase [3]): 1.8 µM
- IC50 (CAL-27 [4]): 3.63 µM

Compound: O=C(CCCCCONC(=O)c1cc(F)cc(F)c1)NO
- Ki (Histone deacetylase 8): 14.7 µM
- Ki [1]: 0.1 µM
- Ki (Histone deacetylase 4): > 100 µM
- Ki (Histone deacetylase 2): 0.58 µM
- IC50 (Histone deacetylase [2]): 3.79 µM
- IC50 (A2780): 13.7 µM
- IC50 (Histone deacetylase [3]): 3.77 µM
- IC50 (CAL-27 [4]): 7.98 µM

Compound: Cc1cc(C)cc(C(=O)NOCCCCC(=O)NO)c1
- Ki (Histone deacetylase 8): 22.3 µM
- Ki [1]: 0.42 µM
- Ki (Histone deacetylase 4): > 100 µM
- Ki (Histone deacetylase 2): 0.37 µM
- IC50 (Histone deacetylase [2]): 4.24 µM
- IC50 (A2780): 9.34 µM
- IC50 (Histone deacetylase [3]): 3.36 µM
- IC50 (CAL-27 [4]): 8.67 µM

Compound: O=C(CCCCCONC(=O)c1cc(I)cc(I)c1I)NO
- Ki (Histone deacetylase 8): 10 µM
- Ki [1]: 0.33 µM
- Ki (Histone deacetylase 4): > 100 µM
- Ki (Histone deacetylase 2): 1.33 µM
- IC50 (Histone deacetylase [2]): 7.2 µM
- IC50 (A2780): 64 µM
- IC50 (Histone deacetylase [3]): 9.4 µM
- IC50 (CAL-27 [4]): 45 µM

Compound: O=C(CCCCCONC(=O)c1c(Cl)cncc1Cl)NO
- Ki (Histone deacetylase 8): 18.9 µM
- Ki [1]: 0.35 µM
- Ki (Histone deacetylase 4): > 100 µM
- Ki (Histone deacetylase 2): 1.36 µM
- IC50 (Histone deacetylase [2]): 14.5 µM
- IC50 (A2780): 68.4 µM
- IC50 (Histone deacetylase [3]): 12.7 µM
- IC50 (CAL-27 [4]): 28.1 µM

Compound: CC(C)(C)c1cc(C(=O)NOCCCCCC(=O)NO)cc(C(C)(C)C)c1
- Ki (Histone deacetylase 8): 28.1 µM
- Ki [1]: 2.15 µM
- Ki (Histone deacetylase 4): > 100 µM
- Ki (Histone deacetylase 2): 1.57 µM
- IC50 (Histone deacetylase [2]): 0.93 µM
- IC50 (A2780): 1.55 µM
- IC50 (Histone deacetylase [3]): 1.3 µM
- IC50 (CAL-27 [4]): 1 µM
